{"source": "paper PMC9283749", "about": "(Clinical and Translational Science, 2022)", "key": {"Population PK modeling": {"assay": "Population PK modeling", "format": "in vivo, human", "conditions": "patients, 5-45 mg oral", "outline": "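Pooled 1098 plasma concentrations from 66 patients across 10 oral regimens, measured by LC-MS/MS (LLOQ 1.0 ng/ml). Serial sampling to 24 h on C1D1 and C1D15, plus predose troughs. Two-compartment model with first-order absorption, lag time and linear clearance, fitted in log domain by FOCE in NONMEM. Log-normal interindividual variability on Ka, CL, Vc, CLd, Vp and Tlag; baseline covariates screened.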"}, "Porcupine": {"tested_on": "Porcupine", "conditions": "read-out: in vitro cellular IC50 for Porcupine; cited from earlier work"}, "[1]": {"tested_on": "patients with advanced solid tumors", "assay": "Phase I first-in-human study, safety and antitumor activity", "format": "in vivo", "outline": "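Patients with advanced solid tumours. Without run-in, patients got 5, 7.5, 10, 15, 20, 22.5 or 30 mg continuous q.d.; 30 or 45 mg intermittent q.d. (4 days on/3 off); or 5 mg continuous b.i.d. Adverse events were graded by CTCAE v4.03.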"}, "[2]": {"tested_on": "skin AXIN2 mRNA expression", "assay": "Exposure-response analysis for biomarker", "format": "in vivo", "conditions": "Homo sapiens, read-out: WNT974 concentration resulting in 50% Emax (EC50), skin AXIN2 reduction, estimated mean (90% prediction interval)"}, "[3]": {"tested_on": "patients with advanced solid tumors", "conditions": "cited from earlier work"}, "CYP3A": {"tested_on": "CYP3A", "conditions": "in vitro; cited from earlier work"}, "[4]": {"conditions": "cited from earlier work"}, "[5]": {"conditions": "cited from earlier work", "remark": "listed apart in the source"}, "CYP3A4": {"tested_on": "CYP3A4", "conditions": "cited from earlier work"}, "[6]": {"assay": "Simulated steady-state PK from the PopPK model", "format": "in vivo, human", "outline": "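Steady-state C1D15 plasma profiles simulated from the final population PK model in 200–500 hypothetical patients per continuous once-daily dosing scenario. Cmin, Cmax and AUC24h derived from the simulated profiles.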"}, "[7]": {"tested_on": "xenograft and Wnt ligand-driven mouse tumor models", "conditions": "cited from earlier work"}}, "note": "“Also recorded” adds a separate entry of the source.", "data": [{"compound": "Cc1cc(-c2ncc(CC(=O)Nc3ccc(-c4cnccn4)cn3)cc2C)ccn1", "note": "[WNT974]", "values": [{"measurement": "Absorption lag time (Tlag), population estimate (%RSE)", "setting": "Population PK modeling", "value": "0.412 (3.2) h"}, {"measurement": "Apparent central clearance (CL/F), population estimate (%RSE)", "setting": "Population PK modeling", "value": "20.7 (3.9) L/h"}, {"measurement": "Central volume of distribution (Vc), population estimate (%RSE)", "setting": "Population PK modeling", "value": "138 (2.0) L"}, {"measurement": "Distribution clearance (CLd), population estimate (%RSE)", "setting": "Population PK modeling", "value": "7.11 (9.4) L/h"}, {"measurement": "Peripheral volume of distribution (Vp), population estimate (%RSE)", "setting": "Population PK modeling", "value": "260 (9.4) L"}, {"measurement": "Absorption rate constant (Ka), population estimate (%RSE)", "setting": "Population PK modeling; 66 patients", "value": "1.60 (17.0) 1/h"}, {"measurement": "IC50", "setting": "Porcupine", "value": 0.4, "unit": "nM"}, {"measurement": "maximum tolerated dose (MTD)", "setting": "[1]; dose-escalation part, 5-45 mg", "value": "not established"}, {"measurement": "antitumor activity in patients", "setting": "[1]; dose-escalation study", "value": "limited antitumor activity"}, {"measurement": "EC50", "setting": "[2]", "value": 0.45, "unit": "ng/mL"}, {"measurement": "patients with dysgeusia (most common adverse event)", "setting": "[3]; FIH study", "value": "~ 50 % of patients"}, {"measurement": "best response: patients with stable disease", "setting": "[3]; dose-expansion part of the single-agent study", "value": "16 % of patients"}, {"measurement": "CYP3A inhibition", "setting": "CYP3A", "value": "moderate reversible inhibitor"}, {"measurement": "elimination half-life (t1/2)", "setting": "[4]; all the animal species (mouse, rat, dog)", "value": "0.6 to 2.2", "unit": "h"}, {"measurement": "oral bioavailability", "setting": "[4]; mouse, rat, and dog", "value": "60–100%"}, {"measurement": "mean unbound Cmin", "setting": "[5]; C1D15, continuous q.d. dose of 5-30 mg", "value": "1.1 to 7.6", "unit": "nM"}, {"measurement": "dose proportionality of exposure", "setting": "[5]; dose range 5-45 mg", "value": "dose proportional"}, {"measurement": "mean t1/2", "setting": "[5]; patients, oral administration", "value": "5 to 8", "unit": "h"}, {"measurement": "median Tmax", "setting": "[5]; patients, oral administration", "value": "1 to 3", "unit": "h"}, {"measurement": "metabolism", "setting": "CYP3A4", "value": "extensively metabolized, primarily by CYP3A4"}, {"measurement": "Predicted steady-state AUC24h, mean (90% confidence interval)", "setting": "[6]; 5 mg q.d.", "value": "233 (133–445) ng h/ml"}, {"measurement": "Predicted steady-state Cmax, mean (90% confidence interval)", "setting": "[6]; 5 mg q.d.", "value": "28.1 (13.7–59.1) ng/ml"}, {"measurement": "Predicted steady-state Cmin, mean (90% confidence interval)", "setting": "[6]; 5 mg q.d.", "value": "2.83 (0.835–8.02) ng/ml"}, {"measurement": "Predicted steady-state AUC24h, mean (90% confidence interval)", "setting": "[6]; 10 mg q.d.", "value": "468 (254–880) ng h/ml"}, {"measurement": "Predicted steady-state Cmax, mean (90% confidence interval)", "setting": "[6]; 10 mg q.d.", "value": "55.7 (26.1–109) ng/ml"}, {"measurement": "Predicted steady-state Cmin, mean (90% confidence interval)", "setting": "[6]; 10 mg q.d.", "value": "5.78 (1.66–16.3) ng/ml"}, {"measurement": "Predicted steady-state AUC24h, mean (90% confidence interval)", "setting": "[6]; 15 mg q.d.", "value": "699 (394–1294) ng h/ml"}, {"measurement": "Predicted steady-state Cmax, mean (90% confidence interval)", "setting": "[6]; 15 mg q.d.", "value": "80.6 (41.7–166) ng/ml"}, {"measurement": "Predicted steady-state Cmin, mean (90% confidence interval)", "setting": "[6]; 15 mg q.d.", "value": "8.21 (2.60–24.3) ng/ml"}, {"measurement": "antitumor activity", "setting": "[7]; preclinical tumor models", "value": "exhibited antitumor activity; also recorded: potent antitumor activity"}, {"measurement": "AXIN2 mRNA expression in tumors", "setting": "[7]; xenograft and Wnt ligand-driven mouse tumor models", "value": "reduction of AXIN2 mRNA expression in tumors"}]}]}
